# From ChEMBL document CHEMBL3124751, “The versatile nature of the 6-aminoquinolone scaffold: identification of submicromolar hepatitis C virus NS5B inhibitors” (J Med Chem, 2014)
# Key:
# [1] = Cytostatic activity against human Huh5-2 cells assessed as cell viability after 72 hrs by MTS assay; type: cell-based; conditions: huh-5-2, 72 h
# How it was run: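 Huh 5-2 cells carry genotype 1b I389luc-ubineo/NS3-3'/5.1 replicon, maintained with 2% Geneticin. Seeded at 6 500 cells/well in Geneticin-free assay medium, overnight. Four-step 1:5 dilution screen or eight-step 1:2 series, 72 h at 37 °C. 5% MTS for 1.5 h, absorbance at 498 nm as % of untreated. CC50 from dose-response, mean of ≥3 independent experiments.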
# [2] = tested on: Hepatitis C virus; test: Antiviral activity against Hepatitis C virus genotype 1b I389luc-ubi-neo/NS3-3'/5.1 replicon in Huh 5-2 cells assessed as inhibition of replicon replication after 72 hrs by replicon system assay; type: functional, organism-based, Hepacivirus hominis; conditions: Huh-5-2, 72 h
# How it was run: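 Huh 5-2 replicon cells seeded at 6 500 cells/well one day before compound in DMEM with 10% FCS, 1% non-essential amino acids, 1% penicillin/streptomycin, no Geneticin. Four-step 1-to-5 or eight-step 1-to-2 dilutions, 72 h at 37 °C, 5% CO₂. Luciferase luminescence read after lysis, as % of untreated controls. EC50/EC90 from dose-response curves, means of at least three independent experiments.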
# [3] = Inhibition of Hepatitis C virus genotype 1b HC-J4 recombinant N-terminal histidine tagged truncated NS5B polymerase lacking C-terminal 21 amino acids assessed as standard-primer dependent elongation reaction using poly rA/U12 as template after 1 hr by liquid scintillation counting analysis; parameters: species or system Hepatitis C virus isolate HC-J4
# How it was run: (§1)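 Construct is His-tagged HC-J4 NS5B CΔ21, Ni-NTA purified. Poly rA/U12 primer-dependent elongation run 1 h at 30 °C, then stopped with chilled 5% TCA/0.5 mM pyrophosphate. Products collected on GF-B filters and counted by scintillation. Activity expressed relative to DMSO control. Screen at 25 μM. IC50 from 8–12 concentrations in duplicate, two independent experiments, by nonlinear regression.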
# [4] = Selectivity index, ratio of CC50 for human Huh5-2 cells to EC50 for Hepatitis C virus genotype 1b I389luc-ubi-neo/NS3-3'/5.1 replicon in Huh 5-2 cells; type: toxicity, cell-based; conditions: read-out: Ratio CC50/EC50
# How it was run: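 Huh 5-2 replicon cells seeded at 6,500/well, overnight at 37 °C; compound dilution series (four-step 1:5 screen, eight-step 1:2 dose-response), 72 h. Antiviral: luciferase luminescence versus untreated controls. Parallel anti-metabolic: 5% MTS 1.5 h, absorbance 498 nm. EC50, CC50 from dose-response curves, means of at least three independent experiments; SI = CC50/EC50.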
# [5] = tested on: Hepatitis C virus isolate HC-J4; test: Inhibition of Hepatitis C virus genotype 1b HC-J4 recombinant N-terminal histidine tagged truncated NS5B polymerase lacking C-terminal 21 amino acids assessed as standard-primer dependent elongation reaction using poly rA/U12 as template at 25 uM after 1 hr by liquid scintillation counting analysis; how it was run: as §1
# [6] = Binding affinity to Hepatitis C virus isolate Con1 C-terminal hexahistidine fusion-tagged NS5B polymerase ectodomain by surface plasmon resonance assay
# How it was run: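 Con1 NS5B ectodomain (C-terminal His6) amine-coupled to CM5 chip at 4–5 kRU from 10 mM MES pH 6.0. Running buffer TBS-P (20 mM Tris pH 7.4, 130 mM NaCl, 0.05% Tween20, 5% DMSO). Compound injected 60 s at 30 μL/min, two-fold series 6–200 μM. Reference/blank subtraction, solvent correction; KD from global 1:1 Langmuir fit.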
# [7] = Binding affinity to Hepatitis C virus truncated NS5B polymerase lacking C-terminal 21 amino acids after 5 mins by fluorescence quenching assay; parameters: species or system Hepacivirus hominis
# How it was run: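 NS5B CΔ21 at 1 μM final in 50 mM Tris-HCl pH 7.8, 50 mM NaCl, 10% glycerol, 10% DMSO, 0.5 mM MnCl2. Serially diluted compound or DMSO, 5 min at room temperature. Intrinsic fluorescence excitation 280 nm, emission 330 nm; buffer-plus-compound background subtracted. KD fitted to ΔF/ΔFmax = [compound]total/(KD + [compound]total).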
# [8] = Cytotoxicity against human Huh-9-13 cells assessed as alteration in cell morphology by microscopic analysis; type: cell-based
# [9] = tested on: Hepatitis C virus; test: Antiviral activity against Hepatitis C virus genotype 1b I389luc-ubi-neo/NS3-3'/5.1 replicon in Huh 9-13 cells assessed as reduction in replicon RNA level after 72 hrs by RT-PCR analysis; type: functional, organism-based, Hepacivirus hominis
# [10] = Selectivity index, ratio of CC50 for human Huh-9-13 cells to EC50 for Hepatitis C virus genotype 1b I389luc-ubi-neo/NS3-3'/5.1 replicon in Huh-9-13 cells; type: toxicity, cell-based; conditions: read-out: Ratio CC50/EC50
# How it was run: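 Huh 9-13 replicon cells, setup and 72 h compound exposure as for Huh 5-2; CC50 by MTS in parallel. Antiviral readout: replicon RNA by one-step RT-qPCR of cell-to-cDNA lysates (300 nM each primer, 60 nM probe; 40 cycles), expressed as percentage of untreated controls to give EC50; SI = CC50/EC50.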
# [11] = Cytostatic activity against human Huh-9-13 cells assessed as cell viability after 72 hrs by MTS assay; type: cell-based
# How it was run: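 Huh 9–13 subgenomic replicon cells seeded at 6 500 cells/well in DMEM with 10% FCS, 1% non-essential amino acids, 1% penicillin/streptomycin, then incubated overnight. Compound dilution series given, 72 h at 37 °C, 5% CO₂. Medium replaced with 5% MTS in phenol red-free medium for 1.5 h. Absorbance read at 498 nm as % of untreated. CC50 taken from dose-response, mean of ≥3 independent experiments.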
SMILES,CC50 [1] [µM],EC50 [2] [µM],EC90 [2] [µM],IC50 [3] [µM],selectivity ratio [4],inhibition [5] [%],Kd [6] [µM],Kd [7] [µM],Activity [8],EC50 [9] [µM],selectivity ratio [10],CC50 [11] [µM]
Nc1cc2c(=O)c(C(=O)OCc3ccc(Cl)cc3)cn(Cc3ccc(Cl)cc3)c2cc1Cl,> 200,> 200,> 200,–,–,–,–,–,–,–,–,–
Cc1ccccc1COC(=O)c1cn(Cc2ccc(C(F)(F)F)cc2F)c2cc(Cl)c(N)cc2c1=O,10.5,1.5,–,1.41,6.8,> 50,–,–,–,–,–,–
Nc1cc2c(=O)c(C(=O)O)cn(Cc3ccc(Cl)cc3)c2cc1N1CCN(c2ccccn2)CC1,> 204,7.3,–,23.7,–,–,–,–,–,–,–,–
Nc1cc2c(=O)c(C(=O)OCc3ccc(Cl)cc3)cn(Cc3ccc(Cl)cc3)c2cc1N1CCN(c2cccc(C(F)(F)F)c2)CC1,> 147,23.8,94.6,6.13,–,> 50,–,–,–,–,–,–
Nc1cc2c(=O)c(C(=O)OCc3ccc(Cl)cc3)cn(Cc3ccc(Cl)cc3)c2cc1N1CCNCC1,3.7,1.7,–,0.067,2.3,> 50,–,–,–,–,–,–
Nc1cc2c(=O)c(C(=O)OCc3ccc(Cl)cc3)cn(Cc3ccc(Cl)cc3)c2cc1N1CCN(c2nc3ccccc3s2)CC1,> 169,8.6,–,0.138,–,> 50,–,–,–,–,–,–
COc1cc2c(=O)c(C(=O)OCc3ccc(C)cc3)cn(Cc3ccc(C(F)(F)F)cc3F)c2cc1OC,42.3,2.02,4.7,0.211,21,–,–,–,–,–,–,–
CN1CCN(c2cc3c(cc2N)c(=O)c(C(=O)OCc2ccc(Cl)cc2)cn3Cc2ccc(Cl)cc2)CC1,2.8,2.7,–,0.04,1.2,> 50,14,1.2,–,–,–,–
Nc1cc2c(=O)c(C(=O)OCc3ccc(Cl)cc3)cn(Cc3ccc(Cl)cc3)c2cc1N1CCN(c2ccccn2)CC1,> 244,2.2,13.5,0.069,> 111,> 50,–,–,Toxic,3.03,> 54,> 163
CCOC(=O)c1cn(Cc2ccc(Cl)cc2)c2cc(N3CCN(c4ccccn4)CC3)c(N)cc2c1=O,> 193,31.3,–,3.06,> 6.2,–,–,–,–,–,–,–
Cc1ccc(COC(=O)c2cn(Cc3ccc(C(F)(F)F)cc3F)c3cc(Cl)c(N)cc3c2=O)cc1,> 192,72.3,> 192,0.154,–,> 50,–,–,–,–,–,–
